The text below walks through data of ChEMBL document CHEMBL4706664, “Rational drug design of 6-substituted 4-anilino-2-phenylpyrimidines for exploration of novel ABCG2 binding site” (Eur J Med Chem, 2021).

Broadly, the GI50 is the concentration that inhibits growth by half. By inhibition is commonly meant the share of the control response that was lost under treatment. What is called IC50 is the point on the concentration scale where inhibition reaches its midpoint.

Series [1] in a line: Cytotoxicity against ABCB1 over expressing human A2780 cells assessed as reduction in cell viability measured after 72 hrs by MTT assay. The class given is ADME, cell-based. The conditions noted are these: in the assay text read “human A2780 cells” for “ABCB1 over expressing human A2780 cells”. In short, it runs like this:
(§1)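 MTT cell viability. Compound dilution series prepared in culture medium at 3.16 µM to 1 mM (dilution stock; added 20 µL to 180 µL cells). Seeding per well: MDCK II and MDCK II BCRP 2000, A2780 and A2780/ADR 8000, H69AR 20,000. Incubated 72 h, 37 °C, 5% CO2. MTT 5 mg/mL added for 60 min, formazan dissolved in DMSO, absorbance 570 nm (690 nm background). Medium = 100%, 10% DMSO = 0% viability. GI50 by four-parameter logistic fit. Mean ± SEM of at least three independent experiments.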
On the technique in general: Formazan colour is commonly taken as a measure of viable cells.

Series [2] deals with ABCB1 (Homo sapiens, UniProt P08183). The experiment in a line: Inhibition of ABCB1 (unknown origin) expressed in human A2780 ADR cells assessed as reduction in calcein AM efflux at 10 uM preincubated for 30 mins followed by calcein AM addition and measured at 60 secs interval for 1 hr by fluorescence assay relative to control. The class given is cell-based. The conditions noted are these: A2780 ADR cells expressing ABCB1, probe calcein AM, time 90 min. The method in brief:
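Calcein AM accumulation in A2780/ADR cells (30,000/well, Krebs-HEPES buffer pH 7.4). Cells preincubated with compound 30 min at 37 °C, 5% CO2. Screening at 10 µM.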

The subject of series [3] is ABCB1. The experiment in a line: Therapeutic index, ratio of GI50 for cytotoxicity against ABCB1 over expressing human A2780 ADR cells to IC50 for inhibition of ABCB1 (unknown origin) expressed in human A2780 ADR cells. The conditions noted are these: ABCB1 overexpressing A2780 ADR cells.
The target of series [4] is T1, Broad substrate specificity ATP-binding cassette transporter ABCG2 (Homo sapiens, UniProt Q9UNQ0).
T1 sequence (Q9UNQ0 whole entry): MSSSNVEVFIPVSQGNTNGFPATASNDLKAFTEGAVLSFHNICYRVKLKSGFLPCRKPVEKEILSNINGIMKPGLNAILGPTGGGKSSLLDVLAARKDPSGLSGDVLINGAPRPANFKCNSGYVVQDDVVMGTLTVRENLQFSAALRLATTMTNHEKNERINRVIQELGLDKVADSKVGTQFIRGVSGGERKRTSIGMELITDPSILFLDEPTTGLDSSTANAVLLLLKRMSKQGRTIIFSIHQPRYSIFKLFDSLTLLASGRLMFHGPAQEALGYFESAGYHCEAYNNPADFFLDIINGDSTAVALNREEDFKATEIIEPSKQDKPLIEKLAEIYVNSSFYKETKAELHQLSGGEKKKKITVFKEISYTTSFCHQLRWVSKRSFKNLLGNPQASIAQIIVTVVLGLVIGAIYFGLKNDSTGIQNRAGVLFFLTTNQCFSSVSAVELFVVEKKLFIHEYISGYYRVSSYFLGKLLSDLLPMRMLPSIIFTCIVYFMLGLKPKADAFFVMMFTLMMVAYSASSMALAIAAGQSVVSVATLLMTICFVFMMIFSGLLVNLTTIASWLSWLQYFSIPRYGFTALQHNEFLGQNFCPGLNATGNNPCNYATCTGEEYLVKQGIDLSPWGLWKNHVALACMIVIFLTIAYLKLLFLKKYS
The experiment in a line: Inhibition of ABCG2 (unknown origin) expressed in MDCK-II cells assessed as reduction in pheophorbide A efflux measured after 2 hrs by flow cytometry. The class given is cell-based. The method in brief: (§2)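 Pheophorbide A accumulation in MDCK II BCRP cells, about 45,000 cells/well in Krebs-HEPES buffer pH 7.4. Compound dilutions were prepared at 0.316–100 µM, and 20 µL of 5 µM pheophorbide A was added. Incubated 2 h at 37 °C, 5% CO2. Fluorescence read by flow cytometry (ex 488 nm, em 695/50 nm). IC50 and Imax are mean ± SEM of at least three independent experiments.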
In general terms: In flow cytometry, cells or beads pass a laser one at a time.

Series [5] is described as follows: Cytotoxicity against wild-type MDCK-II cells assessed as reduction in cell viability measured after 72 hrs by MTT assay. The class given is cell-based, Canis lupus familiaris. The note with it: dog. In short, it runs like this:
as §1

Series [6] relates to ABCG2. The experiment in a line: Therapeutic index, ratio of GI50 for cytotoxicity against ABCG2 overexpressing MDCK-II cells to IC50 for inhibition of ABCG2 (unknown origin) expressed in MDCK-II cells. The conditions noted are these: dog.
For series [7], the target named is ATP-dependent translocase ABCB1 (Homo sapiens, UniProt P08183). The series can be described thus: Inhibition of ABCB1 (unknown origin) expressed in human A2780 ADR cells assessed as reduction in calcein AM efflux preincubated for 30 mins followed by calcein AM addition and measured at 60 secs interval for 1 hr by fluorescence assay. The class given is cell-based. The note with it: read-out: IC50. In short, it runs like this:
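Calcein AM accumulation in A2780/ADR cells (30,000/well, Krebs-HEPES buffer pH 7.4). Cells preincubated with compound 30 min at 37 °C, 5% CO2. Then 20 µL of 3.125 µM calcein AM added. Fluorescence (ex 485/em 520 nm) read every 60 s for 1 h. […] Screening at 10 µM.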

Series [8] is described as follows: Cytotoxicity against ABCB1 over expressing human A2780 ADR cells assessed as reduction in cell viability measured after 72 hrs by MTT assay. The class given is ADME, cell-based. The note with it: ABCB1 overexpressing A2780 ADR cells. In short, it runs like this:
as §1

A short description of series [9]: Cytotoxicity against ABCG2 overexpressing MDCK-II cells assessed as reduction in cell viability measured after 72 hrs by MTT assay. The class given is ADME, cell-based, Canis lupus familiaris. The conditions noted are these: dog. In short, it runs like this: as §1
In series [10] the target is T2, ABCG2 (Homo sapiens, UniProt Q9UNQ0).
T2 sequence (Q9UNQ0 whole entry): T1 sequence (Q9UNQ0 whole entry)
The experiment in a line: Inhibition of ABCG2 (unknown origin) expressed in MDCK-II cells assessed as reduction in pheophorbide A efflux measured after 2 hrs by flow cytometry relative to Ko143. The class given is cell-based. The note with it: MDCK-II cells expressing ABCG2, probe pheophorbide A, read-out: Imax. In short, it runs like this: as §2

Sequence of ABCB1 (Homo sapiens, UniProt P08183) (P08183 whole entry): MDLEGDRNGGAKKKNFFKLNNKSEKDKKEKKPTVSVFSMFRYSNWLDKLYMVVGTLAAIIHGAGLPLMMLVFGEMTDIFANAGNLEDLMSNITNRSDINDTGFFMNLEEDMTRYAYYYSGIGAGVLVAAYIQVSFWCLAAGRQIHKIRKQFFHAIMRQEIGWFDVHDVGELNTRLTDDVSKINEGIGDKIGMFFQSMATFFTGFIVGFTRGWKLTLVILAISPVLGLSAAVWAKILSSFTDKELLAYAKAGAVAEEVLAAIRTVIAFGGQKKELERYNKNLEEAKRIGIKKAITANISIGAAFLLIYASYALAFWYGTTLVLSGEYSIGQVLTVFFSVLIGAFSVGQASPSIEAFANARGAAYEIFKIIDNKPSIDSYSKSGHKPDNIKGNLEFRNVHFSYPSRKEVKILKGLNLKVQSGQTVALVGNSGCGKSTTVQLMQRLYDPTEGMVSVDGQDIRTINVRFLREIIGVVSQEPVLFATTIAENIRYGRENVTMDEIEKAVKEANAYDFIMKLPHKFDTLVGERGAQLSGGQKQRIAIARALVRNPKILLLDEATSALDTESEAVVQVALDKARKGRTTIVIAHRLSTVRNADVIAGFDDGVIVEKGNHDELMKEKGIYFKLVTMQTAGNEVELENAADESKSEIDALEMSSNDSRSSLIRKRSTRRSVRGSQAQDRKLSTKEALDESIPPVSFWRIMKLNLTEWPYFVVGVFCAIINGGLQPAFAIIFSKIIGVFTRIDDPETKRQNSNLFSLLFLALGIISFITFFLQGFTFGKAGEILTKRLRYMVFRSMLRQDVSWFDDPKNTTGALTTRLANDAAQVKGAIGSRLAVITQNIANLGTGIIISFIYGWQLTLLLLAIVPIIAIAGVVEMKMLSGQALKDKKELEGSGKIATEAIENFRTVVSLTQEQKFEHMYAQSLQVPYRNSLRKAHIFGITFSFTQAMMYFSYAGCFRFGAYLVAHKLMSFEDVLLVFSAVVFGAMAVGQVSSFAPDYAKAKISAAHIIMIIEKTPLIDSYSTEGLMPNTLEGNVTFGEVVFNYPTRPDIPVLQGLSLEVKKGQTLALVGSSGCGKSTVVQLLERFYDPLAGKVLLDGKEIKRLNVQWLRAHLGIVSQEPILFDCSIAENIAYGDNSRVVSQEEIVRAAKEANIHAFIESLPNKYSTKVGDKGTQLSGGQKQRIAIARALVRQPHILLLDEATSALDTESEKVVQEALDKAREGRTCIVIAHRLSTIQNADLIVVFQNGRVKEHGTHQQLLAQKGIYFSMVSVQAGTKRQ
Sequence of ATP-dependent translocase ABCB1 (P08183 whole entry): as above

Take `N#Cc1ccc(Nc2cc(Nc3ccccc3O)nc(-c3ccccc3)n2)cc1`: the GI50 at 72 h in series [1] came out at 9.07 µM; in series [5], 4.23 µM; in series [8], 9.96 µM; in [9], 4.61 µM. Besides, the inhibition at 1 h, 10 µM in [2] was above 20%. Besides, the selectivity ratio in [3] amounted to 3.34; in series [6], 20.7. Further, the IC50 in series [4] is 0.223 µM; in series [7], 2.98 µM. The Emax at 2 h in series [10] came out at 86%.
